We go through 14 compounds from ChEMBL document CHEMBL4813982, “Novel pyrazolo[4,3-d]pyrimidine microtubule targeting agents (MTAs): Synthesis, structure-activity relationship, in vitro and in vivo evaluation as antitumor agents” (Bioorg Med Chem Lett, 2021).

One may read the inhibition as the relative decrease from the control value, in per cent. A higher inhibition goes with strong suppression. One may read the IC50 as the midpoint of a concentration-inhibition curve. A low value points to greater potency. Broadly, the EC50 is the concentration that produces a half-maximal response. Read a low EC50 as greater potency.

In series [1] the target is T1, Tubulin (Homo sapiens) (UniProt P68371+Q9H4B7+P0DPH7+P68366+Q13509+Q71U36+P04350+Q3ZCM7+P07437+P68363+Q9BQE3+Q6PEY2+Q13885+Q9BVA1+Q9BUF5). Briefly: Inhibition of [3H]colchicine binding to tubulin (unknown origin) at 5 uM relative to control. Format: protein-complex assay.
The target in series [2] is T1, Tubulin (Homo sapiens). The series can be described thus: Inhibition of [3H]colchicine binding to tubulin (unknown origin) at 0.5 uM relative to control. Format: protein-complex assay.
The test system of series [3] is OVCAR-8. Briefly: Antiproliferative activity against human OVCAR-8 cells. Format: functional, cell-based.
In series [4] the target is Tubulin. Briefly: Inhibition of tubulin assembly (unknown origin). Format: protein-complex assay, Homo sapiens.
Series [5] can be described thus: Resistance ratio of IC50 for antiproliferative activity against human NCI/ADR-RES cells expressing Pgp to IC50 for antiproliferative activity against human OVCAR-8 cells. Format: functional. In a few lines:
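Resistance ratio: IC50 in Pgp-overexpressing NCI/ADR-RES cells divided by IC50 in parental OVCAR-8 cells.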

Series [6] has as its system NCI/ADR-RES. Briefly: Antiproliferative activity against human NCI/ADR-RES cells overexpressing Pgp. Format: functional, cell-based.
The test system of series [7] is MCF7. Briefly: Antiproliferative activity against human MCF7 cells expressing TUBB3. Format: functional, cell-based.
The subject of series [8] is MCF7. Briefly: Potency index, ratio of EC50 of paclitaxel to EC50 of compound for antiproliferative activity against human MCF7 cells. Format: functional.
Series [9] is described as follows: Resistance ratio of EC50 for antiproliferative activity against human MCF7 cells expressing TUBB3 to EC50 for antiproliferative activity against human MCF7 cells. Format: functional. In a few lines:
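Resistance ratio: EC50 in MCF-7 cells overexpressing βIII-tubulin divided by EC50 in parental wild-type MCF-7 cells.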

Series [10] concerns MCF7. The series can be described thus: Antiproliferative activity against human MCF7 cells. Format: functional, cell-based.
Series [11] has as its system MCF7. The series can be described thus: Potency index, ratio of EC50 of paclitaxel to EC50 of compound for antiproliferative activity against human MCF7 cells expressing TUBB3. Format: functional.
Series [12] has as its system MCF7. The series can be described thus: Antitumor activity against human MCF7 cells expressing TUBB3 xenografted in athymic mouse assessed as reduction in tumor growth at 10 mg/kg administered twice in a week. Format: functional, organism-based. (In general: Xenograft models place foreign cells or tissue in a host animal.)
A short description of series [13]: Toxicity in athymic mouse xenografted with human MCF7 cells expressing TUBB3 assessed as effect on body weight at 10 mg/kg administered twice in a week. Format: organism-based. Particulars: in vivo.

Active and inactive are the calls of the source. No cut-off for these calls is given here.

`COc1ccc(Nc2nc(C)nc3cc[nH]c23)cc1`: in [1], the inhibition was 0%.
Turning to `CSc1ccc(N(C)c2nc(Cl)nc3cnn(C)c23)cc1`, the inhibition in series [2] turned out to be 64%; in series [1], 93%. Also, the IC50 in series [3] was 31 nM; in series [4], 820 nM; in series [6], 17 nM. In addition, the “Ratio IC50” value in [5] was found to be 0.54.
As for `CCOc1ccc(N(C)c2nc(Cl)nc3cnn(C)c23)cc1`, the inhibition in [2] worked out at 88%; in series [1], 99%. The 50% inhibitory concentration (IC50) in series [3] is 2 nM; in [4], 420 nM; in series [6] it was 4 nM. Also, the EC50 is 9.7 nM in series [7] and 7.7 nM in series [10]. In addition, the “Ratio EC50” value in series [8] was 25; in series [9] it was 1.3; in series [11] it was 220. In addition, the “Ratio IC50” value in series [5] was 2.
Consider `COc1ccc(N(C)c2nc(Cl)nc3cnn(C)c23)cc1F`, for which the inhibition in [2] worked out at 77%; in series [1] it was 97%. Besides, the IC50 came out at 9 nM in series [3], 740 nM in series [4] and 7 nM in [6]. The EC50 in series [7] was 2.6 nM; in series [10], 1.7 nM. The results for the “Ratio EC50” value in series [8], in series [9] and in series [11] were 100, 1.6 and 600, respectively. In addition, the “Ratio IC50” value in [5] is 0.77.
Turning to `COc1ccc2c(c1)CCCN2c1nc(Cl)nc2cnn(C)c12`, the inhibition in series [2] came out at 68%; in [1] it was 94%. Further, the figures for the IC50 in [3], in series [4] and in [6] were 17 nM, 420 nM and 8 nM, respectively. The “Ratio IC50” value in [5] was found to be 0.47.
With `CC(C)Oc1ccc(N(C)c2nc(Cl)nc3cnn(C)c23)cc1`, the IC50 was found to be 49 nM in [3], 1100 nM in series [4] and 44 nM in [6]. In series [1], this compound gave an inhibition of 85%. Also, in series [5], the “Ratio IC50” value is recorded as 0.89.
With `COc1ccc(Nc2nc(Cl)nc3cnn(C)c23)cc1`, the IC50 is more than 5000 nM in [3], more than 20000 nM in [4] and more than 5000 nM in series [6]. This compound showed an inhibition in [1] of 7.1%.
Regarding `CC(=O)O[C@H]1C(=O)[C@@]2(C)[C@H]([C@H](OC(=O)c3ccccc3)[C@]3(O)C[C@H](OC(=O)[C@H](O)[C@@H](NC(=O)c4ccccc4)c4ccccc4)C(C)=C1C3(C)C)[C@]1(OC(C)=O)CO[C@@H]1C[C@@H]2O` [PACLITAXEL], the TGI entry in series [12] was “Active”. Further, inhibition in [3] was half-maximal at 5.3 nM (IC50). For the same compound, the EC50 in [7] is 2070 nM; in series [10], 194 nM. Besides, the Activity result in series [13] was “Toxic”.
Compound `COc1ccc2c(c1)CCCN2c1nc(C)nc2c(Cc3ccccc3)c[nH]c12` came in with an inhibition in series [1] of 43%.
Take `COc1ccc(N(C)c2nc(C)nc3ccn(C)c23)cc1`: the results for the inhibition in [2] and in series [1] were 79% and 99%, respectively.
Turning to `CN(c1ccc(OC(F)(F)F)cc1)c1nc(Cl)nc2cnn(C)c12`, the IC50 in series [3] amounted to 880 nM; in [4], 2900 nM; in [6], 730 nM. Further, the inhibition in [1] is 64%. Besides, the “Ratio IC50” value in series [5] was 0.83.
`COc1ccc(N(C)c2nc(C)nc3cc[nH]c23)cc1` came in with an IC50 in [4] of 10000 nM. In series [1], this compound showed an inhibition of 60%.
As for `COc1ccc(N(C)c2nc(C)nc3c(Cc4ccccc4)cn(C)c23)cc1`, the inhibition in [2] stood at 73%; in series [1], 92%. The IC50 in [4] was found to be 480 nM.
`COc1ccc(N(C)c2nc(C)nc3c(Cc4ccccc4)c[nH]c23)cc1` registered an IC50 in series [4] of 21000 nM.
